This passage reports IC50, inhibition and Ki results from ChEMBL document CHEMBL4400579, “Antibacterial Strategy against H. pylori: Inhibition of the Radical SAM Enzyme MqnE in Menaquinone Biosynthesis” (ACS Med Chem Lett, 2019).

SMILES strings stand for the structures. pIC50, pKi: −log10 of the molar value. Active and inactive are the calls of the source. The calls are words filed in the database; no cut-off is given here.

The nature of assay [1]: Antibacterial activity against Campylobacter jejuni ATCC 33560 AS-83-79 measured after 16.4 hrs. The class given is functional, Campylobacter jejuni subsp. jejuni. An outline of the steps:
(§1)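 Bacterial growth inhibition measured by 96-well plate liquid culture. IC50 values taken as reported for each organism.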

Assay [2] concerns the target T1, Aminodeoxyfutalosine synthase (Thermus thermophilus (strain HB8 / ATCC 27634 / DSM 579), UniProt Q5SK48).
T1 sequence (Q5SK48 whole entry): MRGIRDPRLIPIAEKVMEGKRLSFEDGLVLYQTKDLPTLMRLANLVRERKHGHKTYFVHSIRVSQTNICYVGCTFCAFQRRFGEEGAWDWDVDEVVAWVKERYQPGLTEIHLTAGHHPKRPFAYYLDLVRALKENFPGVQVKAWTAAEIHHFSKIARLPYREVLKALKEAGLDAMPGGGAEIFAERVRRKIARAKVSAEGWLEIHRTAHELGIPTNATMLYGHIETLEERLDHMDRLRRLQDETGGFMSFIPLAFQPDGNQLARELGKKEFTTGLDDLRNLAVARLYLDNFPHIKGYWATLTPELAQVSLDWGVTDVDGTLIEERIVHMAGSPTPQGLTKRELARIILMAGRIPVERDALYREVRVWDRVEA
The assay can be described thus: Inhibition of N-terminal His6-tagged Thermus thermophilus HB8 MqnE expressed in Escherichia coli BL21 (DE3) co-expressing [4Fe-4S]2+ cluster using 3-(1-carboxyvinyloxy)benzoic acid as substrate preincubated for 15 mins in presence of SAM and substrate followed by Ti(3+)citrate addition and measured by discontinuous HPLC analysis. An outline of the steps:
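[4Fe-4S]2+-reconstituted T. thermophilus MqnE preincubated with a range of inhibitor concentrations plus excess SAM and substrate 1. Reaction started by reducing the enzyme with Ti(III) citrate. Aminofutalosine formation followed by discontinuous HPLC. Normalized relative initial rates plotted against inhibitor concentration to give IC50. Where IC50 fell within 5-fold of enzyme concentration, Ki fitted with the Morrison tight-binding equation.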

The next assay has as its system Helicobacter pylori. The assay can be described thus: Antibacterial activity against Helicobacter pylori 26695 ATCC 700392 measured after 72 hrs. Particulars: 26695 ATCC 700392, 72 h. In kind it is functional, organism-based. In short, it runs like this: as §1
Assay [3] concerns the target T2, Aminodeoxyfutalosine synthase (Thermus thermophilus (strain HB8 / ATCC 27634 / DSM 579)) (UniProt Q5SK48).
T2 sequence (whole entry): T1 sequence (Q5SK48 whole entry)
The assay can be described thus: Reversible inhibition of N-terminal His6-tagged Thermus thermophilus HB8 MqnE expressed in Escherichia coli BL21 (DE3) co-expressing [4Fe-4S]2+ cluster assessed as restoration of enzyme activity at 2 mM using 3-(1-carboxyvinyloxy)benzoic acid as substrate preincubated for 1 hr in presence of SAM, substrate and Ti(3+)citrate followed by compound washout and subsequent addition of SAM, substrate and Ti(3+)citrate measured after 1 hr by HPLC analysis. In short, it runs like this:
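Reversibility test: MqnE preincubated with inhibitor for 1 h, inhibitor then removed by gel filtration, and enzyme activity compared for restoration.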

On to `Nc1ncnc2c1ncn2[C@@H]1O[C@H](CCC(Cc2cccc(C(=O)O)c2)C(=O)O)[C@@H](O)[C@H]1O` (some centres not stated), for which the pIC50 in assay [1] is 4.08; in assay [2] it was 3.08; in the assay on Helicobacter pylori it was 4.79.

Consider `CCCCSC[C@H]1CN(Cc2c[nH]c3c(N)ncnc23)C[C@@H]1O`, for which the pIC50 in assay [1] is 5.85; in the assay with Helicobacter pylori it was 7.92.

On to `CN[C@@H]1[C@@H](O)[C@@H](O[C@@H]2[C@@H](O)[C@H](O[C@H]3O[C@H]([C@@H](C)N)CC[C@H]3N)[C@@H](N)C[C@H]2N)OC[C@]1(C)O` [GENTAMICIN C2], for which the pIC50 was 5.72 in assay [1] and 6.59 in the assay on Helicobacter pylori.

For `C=C(Cc1cccc(C(=O)O)c1)C(=O)O`, the pIC50 in assay [1] was 4.87; in assay [2], 4.41; with Helicobacter pylori, 5.74. Further, the inhibition entry in assay [3] was “Active”. In assay [2], the negative-log Ki (pKi) is 5.51.

Usually pIC50 stands for the negative decadic logarithm of the IC50, by convention in mol/L. What is called pKi is the negative decadic logarithm of the Ki, by convention in mol/L.
